According to ChEMBL document CHEMBL1125845, “Indazolinones, a new series of redox-active 5-lipoxygenase inhibitors with built-in selectivity and oral activity” (J Med Chem, 1991):

Tests used:
[1] = molecular target: T1, Cyclooxygenase (Rattus norvegicus, UniProt P35355+Q63921); assay: In vitro inhibition of PGE-2 production was measured in rat blood; type: functional
T1 sequence (P35355 whole entry): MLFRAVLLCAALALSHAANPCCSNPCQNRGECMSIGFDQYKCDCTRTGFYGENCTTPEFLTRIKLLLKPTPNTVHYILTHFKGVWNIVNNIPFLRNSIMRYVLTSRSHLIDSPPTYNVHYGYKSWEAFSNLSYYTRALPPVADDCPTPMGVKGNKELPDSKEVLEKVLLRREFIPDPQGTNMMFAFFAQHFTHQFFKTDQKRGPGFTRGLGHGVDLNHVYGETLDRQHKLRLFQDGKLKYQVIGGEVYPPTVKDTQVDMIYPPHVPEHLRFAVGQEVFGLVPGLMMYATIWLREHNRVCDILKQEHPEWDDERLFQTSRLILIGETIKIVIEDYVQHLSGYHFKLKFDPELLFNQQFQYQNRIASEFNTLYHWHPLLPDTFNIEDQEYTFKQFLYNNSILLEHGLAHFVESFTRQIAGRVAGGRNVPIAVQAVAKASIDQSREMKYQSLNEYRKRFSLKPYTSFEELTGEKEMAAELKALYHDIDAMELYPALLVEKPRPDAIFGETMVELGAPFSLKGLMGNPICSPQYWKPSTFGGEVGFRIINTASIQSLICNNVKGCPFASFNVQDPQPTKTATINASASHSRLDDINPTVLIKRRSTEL
T1 sequence (Q63921 whole entry): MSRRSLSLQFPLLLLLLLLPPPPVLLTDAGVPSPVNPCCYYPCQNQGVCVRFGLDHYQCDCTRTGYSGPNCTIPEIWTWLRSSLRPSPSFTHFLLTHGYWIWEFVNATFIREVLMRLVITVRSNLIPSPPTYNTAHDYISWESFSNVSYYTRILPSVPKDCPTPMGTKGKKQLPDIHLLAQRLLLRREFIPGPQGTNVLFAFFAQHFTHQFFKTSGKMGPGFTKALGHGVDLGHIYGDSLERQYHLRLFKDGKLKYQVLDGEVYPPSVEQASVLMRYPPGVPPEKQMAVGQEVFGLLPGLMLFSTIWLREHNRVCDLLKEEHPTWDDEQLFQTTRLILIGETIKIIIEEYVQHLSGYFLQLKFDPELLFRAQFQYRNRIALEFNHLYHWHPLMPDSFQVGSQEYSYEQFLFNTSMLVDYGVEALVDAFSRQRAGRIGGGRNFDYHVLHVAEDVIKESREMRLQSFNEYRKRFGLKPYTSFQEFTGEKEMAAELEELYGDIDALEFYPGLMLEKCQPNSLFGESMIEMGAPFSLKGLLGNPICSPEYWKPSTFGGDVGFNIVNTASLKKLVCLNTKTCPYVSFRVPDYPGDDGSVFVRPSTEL

[2] = molecular target: T2, Polyunsaturated fatty acid 5-lipoxygenase (Rattus norvegicus, UniProt P12527); assay: In vitro inhibition of LTB4 production was measured in rat blood; type: functional
T2 sequence (P12527 whole entry): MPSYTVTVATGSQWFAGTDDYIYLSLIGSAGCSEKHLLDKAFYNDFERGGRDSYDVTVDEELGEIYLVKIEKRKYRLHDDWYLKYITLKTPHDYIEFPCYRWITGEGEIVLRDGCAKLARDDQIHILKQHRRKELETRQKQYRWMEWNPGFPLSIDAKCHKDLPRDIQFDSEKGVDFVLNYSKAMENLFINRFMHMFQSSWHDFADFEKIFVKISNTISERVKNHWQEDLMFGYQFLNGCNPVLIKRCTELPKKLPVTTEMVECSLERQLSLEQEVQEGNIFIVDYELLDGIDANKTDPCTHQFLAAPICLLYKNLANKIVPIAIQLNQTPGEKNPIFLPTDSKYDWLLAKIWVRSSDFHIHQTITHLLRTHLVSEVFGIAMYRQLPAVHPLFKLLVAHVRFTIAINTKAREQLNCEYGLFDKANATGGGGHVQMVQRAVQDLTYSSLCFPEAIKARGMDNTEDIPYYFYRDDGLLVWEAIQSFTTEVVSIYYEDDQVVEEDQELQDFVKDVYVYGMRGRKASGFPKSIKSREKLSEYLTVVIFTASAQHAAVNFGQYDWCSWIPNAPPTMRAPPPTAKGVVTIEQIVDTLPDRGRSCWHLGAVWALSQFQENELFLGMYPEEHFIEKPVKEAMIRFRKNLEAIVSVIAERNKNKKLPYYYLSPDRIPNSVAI
How it was run: (§1)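 Pooled heparinized blood from male Alderley Park Wistar rats (vena cava) held on ice; preincubated with compound in DMSO (1% final) 15 min at 37 °C, then A23187 (20 µg/mL) added for a further 15 min; stopped with cocktail of indomethacin, EGTA and azide; plasma LTB4 and PGE2 by radioimmunoassay. IC50 by nonlinear regression from two experiments.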

[3] = molecular target: Polyunsaturated fatty acid 5-lipoxygenase (Canis lupus familiaris); assay: Ex vivo inhibition of LTB4 production was measured in dog blood
[4] = species on record: Canis familiaris; assay: In vitro test for the induction of the production of methemoglobin (MHb) in dog blood; type: functional, Canis lupus familiaris
How it was run: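 Pooled heparinized dog blood (leg vein) incubated with compound for 2 h at 37 °C; methemoglobin quantified by cooximeter.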

[5] = molecular target: T1, Cyclooxygenase; assay: In vitro inhibition of PGE-2 (PG) production in rat blood; 3-30; type: functional; how it was run: as §1

SMILES	IC50 [1] [µM]	IC50 [2] [µM]	ED50 [3] [mg/kg]	also measured
c1ccc(COc2[nH]nc3ccccc23)cc1	–	> 30	–	–
O=c1[nH]n(-c2ccccc2)c2ccccc12	–	30	–	–
Cn1c2ccccc2c(=O)n1Cc1ccccc1	–	> 30	> 100	–
Oc1n[nH]c2ccccc12	30	–	–	ED25 [4]: 40 µM
C[C@H](c1cccc2ccccc12)n1[nH]c2ccccc2c1=O	400	1.4	> 100	–
C[C@@H](c1cccc2ccccc12)n1[nH]c2ccccc2c1=O	48	11	–	–
CCCCCNC(=O)c1cccc2[nH]n(Cc3cccnc3)c(=O)c12	–	–	–	ED25 [4]: >250 µM
CCCCCNC(=O)c1cccc2[nH]n(C)c(=O)c12	–	–	–	ED25 [4]: >250 µM
COc1ccc(Cn2[nH]c3ccccc3c2=O)cn1	–	–	–	IC50 [5]: 3 µM
Cn1[nH]c(=O)c2ccccc21	20	3	> 100	–
COc1nn(Cc2ccccc2)c2ccccc12	–	> 30	–	–
Cn1c(=O)c2ccccc2n1Cc1ccccc1	–	> 30	–	–
CCCCCNC(=O)c1cccc2n[nH]c(O)c12	–	–	–	ED25 [4]: >250 µM
O=c1cc(-c2ccccc2)oc2cc(O)c(O)c(O)c12 [BAICALEIN]	50	–	–	–
NC1=NN(c2cccc(C(F)(F)F)c2)CC1 [BW-755C]	5	–	–	–
CC(Cc1ccc(O)c(O)c1)C(C)Cc1ccc(O)c(O)c1 (stereo unspecified) [NORDIHYDROGUAIARETIC ACID]	30	–	–	–
O=C1CCN(c2ccccc2)N1 [PHENIDONE]	3	–	–	–
O=c1c(O)c(-c2ccc(O)c(O)c2)oc2cc(O)cc(O)c12 [QUERCETIN]	50	–	–	–

Second part, led by results:

IC50 [1] [µM]	IC50 [2] [µM]	ED50 [3] [mg/kg]	SMILES	also measured
2.7	–	–	O=c1c2ccccc2[nH]n1-c1ccccc1	–
18	–	–	O=c1c2ccccc2[nH]n1Cc1ccccc1	–
21	2.5	10	Cc1ccc(Cn2[nH]c3ccccc3c2=O)cn1	–
94	–	–	O=c1c2ccccc2[nH]n1Cc1c[nH]c2ccccc12	–
> 30	3	5	Cc1ccncc1Cn1[nH]c2ccccc2c1=O	–
18	–	–	O=c1c2ccccc2[nH]n1Cc1ccc2ccccc2c1	–
3.8	0.54	> 100	O=c1c2ccccc2[nH]n1CCCc1ccccc1	–
> 300	–	–	O=c1c2ccccc2[nH]n1Cc1cccnc1	ED25 [4]: 7.5 µM
67	–	–	O=c1c2ccccc2[nH]n1Cc1ccccn1	–
12	1.4	5	O=c1c2ccccc2[nH]n1Cc1cccnc1Cl	–
17	–	–	Cn1[nH]c2ccccc2c1=O	ED25 [4]: 10 µM
39	1	10	O=c1c2ccccc2[nH]n1Cc1cncc(Br)c1	–
15	–	–	O=c1c2ccccc2[nH]n1CCc1ccccc1	–
–	< 1	15	O=c1c2ccccc2[nH]n1Cc1ccc(Cl)nc1	IC50 [5]: 3 µM
26	0.78	> 100	O=c1c2ccccc2[nH]n1CCCCc1ccccc1	–
> 100	–	–	O=c1c2ccccc2[nH]n1Cc1cncs1	–
13	–	–	O=c1c2ccccc2[nH]n1Cc1ccco1	–
26	–	–	O=c1c2ccccc2[nH]n1Cc1cccs1	–
280	–	–	O=c1c2ccccc2[nH]n1Cc1ccncc1	–
100	0.61	> 100	O=c1c2ccccc2[nH]n1Cc1cccc2ccccc12	–
58	2.6	10	Cc1ncccc1Cn1[nH]c2ccccc2c1=O	–
81	1.8	15	Cc1cncc(Cn2[nH]c3ccccc3c2=O)c1	–
31	3.4	–	O=c1[nH]n(Cc2ccccc2)c2ccccc12	–
